Active and inactive are the calls of the source. The rule behind the calls is not given here.

Series [1] addresses T1, Sodium- and chloride-dependent glycine transporter 1 (Rattus norvegicus) (UniProt P28572).
T1 sequence (whole entry): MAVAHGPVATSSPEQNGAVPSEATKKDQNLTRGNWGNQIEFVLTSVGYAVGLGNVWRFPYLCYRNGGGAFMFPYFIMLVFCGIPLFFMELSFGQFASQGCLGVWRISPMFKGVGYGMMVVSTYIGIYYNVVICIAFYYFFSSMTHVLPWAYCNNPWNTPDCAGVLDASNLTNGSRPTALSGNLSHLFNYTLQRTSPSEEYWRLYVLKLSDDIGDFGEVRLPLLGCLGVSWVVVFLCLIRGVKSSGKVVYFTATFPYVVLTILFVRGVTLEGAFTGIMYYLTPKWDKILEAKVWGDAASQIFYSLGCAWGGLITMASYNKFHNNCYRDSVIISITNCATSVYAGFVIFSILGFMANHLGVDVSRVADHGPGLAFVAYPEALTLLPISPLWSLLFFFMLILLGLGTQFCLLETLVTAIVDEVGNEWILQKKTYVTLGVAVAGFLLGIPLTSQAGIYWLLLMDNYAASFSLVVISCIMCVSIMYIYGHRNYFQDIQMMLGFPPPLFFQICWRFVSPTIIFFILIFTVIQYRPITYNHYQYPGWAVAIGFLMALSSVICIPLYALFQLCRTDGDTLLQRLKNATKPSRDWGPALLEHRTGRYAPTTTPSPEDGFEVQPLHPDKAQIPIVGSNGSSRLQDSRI
Kind of series: Binding affinity to GlyT1 in rat brain corpus callosum at 0.03 to 0.04 nM preincubated for 20 mins in binding buffer before compound addition measured after 30 mins by autoradiography in presence of GlyT1 inhibitor N-Me-SSR504734 relative to control. To be noted: tested as the 125I-labelled form. It is filed as tissue-based. The method, boiled down: (§1)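 Rat brain sagittal sections (20 µm) preincubated 20 min at 25 °C in Tris-HCl buffer pH 7.5 (NaCl, KCl, MgCl2, CaCl2), then 30 min at 25 °C with [125I] tracer (100 kBq, 0.03–0.04 nM) plus competitor (10 µM; glycine 1 or 10 mM). Cold washes, imaging plate 3 days, ROI PSL minus background per mm². % control from ≥triplicate slices, three rats.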

Series [2] deals with T1, Sodium- and chloride-dependent glycine transporter 1 (Rattus norvegicus). Kind of series: Binding affinity to GlyT1 in rat brain striatum at 0.03 to 0.04 nM preincubated for 20 mins in binding buffer before compound addition measured after 30 mins by autoradiography in presence of 0.01 mM GlyT1 inhibitor SSR504734 relative to control. It is filed as tissue-based. To be noted: tested as the 125I-labelled form.

The target is the same in series [3]. Kind of series: Binding affinity to GlyT1 in rat brain medullary region at 0.03 to 0.04 nM preincubated for 20 mins in binding buffer before compound addition measured after 30 mins by autoradiography in presence of 0.01 mM NMDA receptor glycine site antagonist L-701,324 relative to control. To be noted: tested as the 125I-labelled form. In kind it is tissue-based. The method, boiled down: as §1

Series [4] has the same target. Kind of series: Binding affinity to GlyT1 in rat brain thalamus at 0.03 to 0.04 nM preincubated for 20 mins in binding buffer before compound addition measured after 30 mins by autoradiography in presence of 1 mM GlyT1 substrate glycine relative to control. The following applies: tested as the 125I-labelled form. It is filed as tissue-based.
Series [5] concerns Mus musculus. Kind of series: In vivo binding affinity to GlyT1 in ddY mouse brain medullary region at 33.3 kBq, iv after 30 mins in presence of SSR504734 2 mg/kg, iv administered 15 mins prior to compound administration relative to control. To be noted: Medulla of organ, tested as the 125I-labelled form. It is filed as functional, organism-based. Details: dose 2 mg/kg.
The target of series [6] is T1, Sodium- and chloride-dependent glycine transporter 1 (Rattus norvegicus). Kind of series: Binding affinity to GlyT1 in rat brain thalamus at 0.03 to 0.04 nM preincubated for 20 mins in binding buffer before compound addition measured after 30 mins by autoradiography in presence of 0.01 mM GlyT1 inhibitor HPCP relative to control. It is filed as tissue-based. To be noted: tested as the 125I-labelled form.

For series [7] the target is unchanged. Kind of series: Binding affinity to GlyT1 in rat brain cerebellum at 0.03 to 0.04 nM preincubated for 20 mins in binding buffer before compound addition measured after 30 mins by autoradiography in presence of 0.01 mM NMDA receptor glycine site antagonist L-701,324 relative to control. It is filed as tissue-based. To be noted: tested as the 125I-labelled form. The method, boiled down: as §1

For series [8] the target is unchanged. Kind of series: Binding affinity to GlyT1 in rat brain medullary region at 0.03 to 0.04 nM preincubated for 20 mins in binding buffer before compound addition measured after 30 mins by autoradiography relative to control. It is filed as tissue-based. The following applies: tested as the 125I-labelled form. The method, boiled down: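 Rat brain sagittal sections (20 µm), 20 min preincubation at 25 °C in Tris-HCl pH 7.5 binding buffer, then [125I] tracer (100 kBq, 0.03–0.04 nM) for 30 min at 25 °C. Nonspecific binding taken with 10 µM unlabeled ligand. Imaging-plate read-out as (PSL−BG)/mm². Mean ± SD, n = 4–5 from at least three rats; Mann–Whitney U-test.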

For series [9] the target is unchanged. Kind of series: Binding affinity to GlyT1 in rat brain midbrain at 0.03 to 0.04 nM preincubated for 20 mins in binding buffer before compound addition measured after 30 mins by autoradiography relative to control. It is filed as tissue-based. To be noted: tested as the 125I-labelled form.
A further series concerns Brain. Kind of series: Drug uptake in ddY mouse brain at 11.1 kBq, iv after 5 min by gamma counting. In kind it is ADME, organism-based. The following applies: in vivo. The method, boiled down:
(§2)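 Male ddY mice (6 weeks, 30–35 g) received about 11.1 kBq [125I]tracer in 0.1 mL i.v. via tail vein. Killed at set times, organs dissected and weighed, radioactivity gamma counted. Reported as % injected dose/g tissue, mean ± SD, n = 5–6.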

The next series has as its system Lung. Kind of series: Drug uptake in ddY mouse lung at 11.1 kBq, iv after 180 min by gamma counting. To be noted: in vivo, 3 h. It is filed as ADME, organism-based. The method, boiled down: (§3)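 Male ddY mice (6 weeks, 30–35 g) were given about 11.1 kBq of [125I]tracer in 0.1 mL i.v. via the tail vein. At each time point the animals were killed and organs dissected, weighed and gamma-counted. Uptake is expressed as % injected dose per gram of tissue, mean ± SD, n = 5–6.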

Series [10] has as its system Mus musculus. Kind of series: In vivo binding affinity to GlyT1 in ddY mouse brain medullary region at 33.3 kBq, iv after 60 mins in presence of N-Me-SSR504734 2 mg/kg, iv administered 15 mins prior to compound administration relative to control. In kind it is functional, Medulla of organ.
The test system of the next series is Kidney. Kind of series: Drug uptake in ddY mouse kidney at 11.1 kBq, iv after 15 min by gamma counting. It is filed as ADME, organism-based. The following applies: in vivo. The method, boiled down:
as §3

The test system of series [11] is Mus musculus. Kind of series: In vivo binding affinity to GlyT1 in ddY mouse brain midbrain at 33.3 kBq, iv after 30 mins in presence of N-Me-SSR504734 2 mg/kg, iv administered 15 mins prior to compound administration relative to control. In kind it is functional.
In the next series the test system is Heart. Kind of series: Drug uptake in ddY mouse heart at 11.1 kBq, iv after 60 min by gamma counting. In kind it is ADME, organism-based. To be noted: in vivo, 1 h. The method, boiled down:
as §2

In the next series the test system is Stomach. Kind of series: Drug uptake in ddY mouse stomach at 11.1 kBq, iv after 60 min by gamma counting. In kind it is ADME, organism-based. To be noted: in vivo, 1 h. The method, boiled down:
as §3

For a further series, the system named is Blood. Kind of series: Drug uptake in ddY mouse blood at 11.1 kBq, iv after 30 min by gamma counting. The following applies: in vivo, 0.5 h. It is filed as ADME, organism-based. The method, boiled down: as §2
Series [12] has as its system Liver. Kind of series: Drug uptake in ddY mouse liver at 11.1 kBq, iv after 180 min by gamma counting. The following applies: in vivo, 3 h. It is filed as ADME, organism-based. The method, boiled down: as §3
The test system of series [13] is Liver. Kind of series: Drug uptake in ddY mouse liver at 11.1 kBq, iv after 15 min by gamma counting. In kind it is ADME, organism-based. The following applies: in vivo. The method, boiled down: as §3
The next series has as its system Nucleic Acid. Kind of series: Ratio of drug level in brain to blood in ddY mouse at 11.1 kBq, iv after 15 min by gamma counting. It is filed as ADME, organism-based.

In the case of `CN1CCCC[C@H]1[C@@H](NC(=O)c1cccc(C(F)(F)F)c1I)c1ccccc1`, the Activity in [1] turned out to be 20.2%; in [2], 50.2%; in series [3] it was 104%; in series [4], 108%; in series [6], 22.5%; in series [7], 87.1%. Besides, the outcome in the series with Mus musculus [5] was inactive. In addition, the outcome in [8] and in [9] was Active.
Take `CN1CCCC[C@H]1[C@@H](NC(=O)c1cccc(C(F)(F)F)c1[125I])c1ccccc1`: the Drug uptake in the series with Brain was found to be 1.33 % ID/g; in the series on Lung it was 9.34 % ID/g; with Kidney it was 8.86 % ID/g; in the series with Heart it was 2.79 % ID/g; with Stomach, 8.26 % ID/g; in the series on Blood, 0.9 % ID/g. Further, the Drug uptake in the series on Liver [12] was determined as 15.05 % ID/g; with Liver [13], 11.51 % ID/g. Moreover, the Activity is given as 47% with Mus musculus [10] and 55% with Mus musculus [11]. Further, the Ratio with Nucleic Acid is 2.42.

Values taken from ChEMBL document CHEMBL1938298, “Synthesis and characterization of [¹²⁵I]2-iodo N-[(S)-{(S)-1-methylpiperidin-2-yl}(phenyl)methyl]3-trifluoromethyl-benzamide as novel imaging probe for glycine transporter 1” (Bioorg Med Chem, 2011).
